Screening data as filed in PubChem BioAssay.
Compounds with a hit are over-represented: about 2.3% of the library has one in this group of screens.
TRPC4 potent = allosteric potentiators of mouse TRPC4 channel; Q9QUQ5; HEK293 TRPC4beta/mu-opioid, DAMGO EC20, Fluo-4 Ca2+ flux; stronger effect = higher value; B-score at 10 µM; 0.42% of 310,000 active; AID 2227;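 active = B-score of calcium response area above 5 SD of library B-scores, with initial fluorescence ratio within 5 SD of library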;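 also: B-score of integrated fluorescence ratio over time as area under calcium response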
Target sequence (Q9QUQ5 whole entry, looked up): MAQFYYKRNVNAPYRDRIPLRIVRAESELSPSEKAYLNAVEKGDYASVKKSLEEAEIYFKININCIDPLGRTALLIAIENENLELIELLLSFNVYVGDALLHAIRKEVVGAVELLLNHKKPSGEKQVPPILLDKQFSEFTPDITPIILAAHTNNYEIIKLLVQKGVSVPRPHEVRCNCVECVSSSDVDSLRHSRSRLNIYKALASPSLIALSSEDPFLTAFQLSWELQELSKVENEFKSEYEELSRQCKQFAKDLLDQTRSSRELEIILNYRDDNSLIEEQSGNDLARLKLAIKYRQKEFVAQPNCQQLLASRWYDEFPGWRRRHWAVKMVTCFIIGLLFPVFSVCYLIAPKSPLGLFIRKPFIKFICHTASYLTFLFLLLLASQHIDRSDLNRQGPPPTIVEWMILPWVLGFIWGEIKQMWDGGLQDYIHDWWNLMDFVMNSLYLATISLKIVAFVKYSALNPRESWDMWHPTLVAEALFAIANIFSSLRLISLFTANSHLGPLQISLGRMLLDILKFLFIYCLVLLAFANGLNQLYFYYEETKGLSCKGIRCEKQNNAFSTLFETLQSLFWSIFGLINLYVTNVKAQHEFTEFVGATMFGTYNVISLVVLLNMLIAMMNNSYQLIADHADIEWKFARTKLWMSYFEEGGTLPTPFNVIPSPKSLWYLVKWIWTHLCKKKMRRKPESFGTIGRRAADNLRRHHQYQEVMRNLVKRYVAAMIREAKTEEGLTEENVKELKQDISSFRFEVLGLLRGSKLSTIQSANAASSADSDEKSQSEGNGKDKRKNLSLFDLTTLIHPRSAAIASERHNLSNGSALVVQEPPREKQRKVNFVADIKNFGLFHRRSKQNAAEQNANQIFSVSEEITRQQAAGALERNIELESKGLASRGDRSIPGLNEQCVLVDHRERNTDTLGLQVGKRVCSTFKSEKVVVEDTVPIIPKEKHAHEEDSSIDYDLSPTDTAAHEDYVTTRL
TRPC6 activator = activators of mouse TRPC6 channel. Q61143. HEK293-TRPC6 membrane potential dye fluorescence; stronger effect = higher value. B-score at 10 µM. 0.13% of 310,000 active. AID 2550;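 active = B-score of the integrated fluorescence ratio above library mean plus 3 SD, and starting fluorescence ratio within library mean plus 5 SD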;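 also: higher score means more depolarization so channel activation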
TRPC4 inh = inhibitors of mouse TRPC4 channel. Q9QUQ5. HEK293 TRPC4beta/mu-opioid, DAMGO-evoked Fluo4 calcium flux; stronger effect = lower value. B-score at 10 µM. 0.39% of 300,000 active. AID 2247;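 active = B-score over 3 SD under the library average, no early fluorescence shift, positive overall ratio signal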
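Assay system: HEK293 cells with stable TRPC4beta plus mu-opioid receptor expression. Dosing: single dose. Measured by: Fluo4 Ca2+ flux fluorescence. Also added: DAMGO in two steps, submaximal then maximal. Read-out: B score from integrated Fluo4 fluorescence ratio.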
TRPC4 act = TRPC4 (mouse) channel activation. HEK293 TRPC4beta/mu-opioid, Fluo4 calcium fluorescence; stronger effect = higher value. Q9QUQ5. AID 2237. B-score at 10 µM. 0.49% of 310,000 active;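 active = B-score above 5 SD of library B-scores, and initial fluorescence ratio not above library mean plus 5 SD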;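 also: positive B-score marks a calcium rise read as TRPC4 activation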
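Incubation: 45 min room-temperature Fluo4 loading, 110 s read / System: HEK293 cells stably co-expressing mouse TRPC4beta and mu-opioid receptor / Signal: Fluo4 fluorescence, kinetic / Control set: buffer (low) and maximal DAMGO (high) / Measure: integrated baseline-normalised fluorescence ratio, converted to per-well B score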
TRPC6 inhibitor = blocks the mouse TRPC6 cation channel; Q61143; HEK293-TRPC6, membrane potential dye, ACh-evoked depolarization; stronger effect = lower value; B-score at 10 µM; 1.1% of 310,000 active; AID 2553;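 active = B-score under library mean minus 3 SD, initial fluorescence not abnormally high, positive integrated signal ratio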;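 also: B-score derived from integrated fluorescence ratio over the kinetic read; more negative B-score means stronger inhibition of depolarization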
TRPC4 spec 2 = second check of whether TRPC6 inhibitors also affect mouse TRPC4 | shares compounds with TRPC6 inhibitor | HEK293 TRPC4/MOR, membrane potential dye fluorescence; channel activated by saturating DAMGO dose | inhibition, % at 10 µM | 42% of 920 active;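 active = compounds whose fluorescence signal differed from control wells by over 3 SD, either direction, in both duplicate plates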
TRPC4 spec = mouse TRPC4 off-target activity of TRPC6 inhibitors | AID 2777 | HEK293 TRPC4/mu-opioid, membrane potential fluorescence | activity change, negative = inhibition, % at 10 µM | shares compounds with TRPC6 inhibitor | 61% of 920 active;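 active = rise or fall in signal beyond 3 SD of buffer-only wells in both replicate plates, either sign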;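 also: integrated kinetic ratio of fluorescence range over baseline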
HEK293 MPD ctr 2-1 = second check of TRPC6 inhibitor effects in parental HEK293 cells | shares compounds with TRPC6 inhibitor | parental HEK293 membrane potential dye fluorescence; maximal acetylcholine challenge after compound addition | signal change vs control, % at 10 µM | 31% of 920 active | AID 2779;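 active = membrane potential signal moving either way by over 3 SD of the maximum-effect control, in both duplicate plates, meaning non-specific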
HEK293 MPD ctr-1 = counter-screen for TRPC6 inhibitors: effect in parental HEK293 cells; AID 2780; shares compounds with TRPC6 inhibitor; membrane potential signal change, % at 10 µM; 60% of 920 active; parental HEK293 membrane potential dye fluorescence;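 active = membrane potential signal shifting up or down by more than 3 SD of buffer-only wells, on both duplicate plates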
HEK293 MPD ctr-2 = counter-screen for TRPC6 modulators: effect in parental HEK293 cells | membrane potential dye fluorescence | 51% of 2,400 active | membrane potential signal change, % at 10 µM | shares compounds with TRPC6 inhibitor;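 active = membrane potential signal moves up or down beyond 5 SD from buffer-only wells, on both duplicate plates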
HEK293 MPD ctr 2-2 = parental HEK293 nonspecific activity of TRPC6 modulators, second screen; shares compounds with TRPC6 inhibitor; membrane potential dye fluorescence; after compound, maximal acetylcholine stimulation; inhibition, % at 10 µM; 14% of 2,400 active;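 active = membrane potential signal drops by more than 5 SD from the mean control signal, in both duplicate plates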;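 also: plate controls were acetylcholine ECmax control wells for no effect and buffer only wells for full effect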
TRPC4/MOR mod = tests whether TRPC6 modulators also affect mouse TRPC4; shares compounds with TRPC6 inhibitor; HEK293 TRPC4/mu-opioid, membrane potential fluorescence; percent change from control (negative = decrease, positive = increase), % at 10 µM; 69% of 2,400 active;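 active = membrane potential signal moved up or down beyond 5 SD of buffer control wells, in both duplicate plates, actives on both sides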;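 also: plate controls were assay buffer wells for no effect and DAMGO maximal-effect wells for full effect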
TRPC4 ctr inh 2 = second selectivity test of TRPC6 modulators against mouse TRPC4; inhibition, % at 10 µM; HEK293 TRPC4/mu-opioid, membrane potential dye fluorescence; stimulated with maximal-effect DAMGO; 55% of 2,400 active; shares compounds with TRPC6 inhibitor;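 active = drop in membrane potential signal beyond 5 SD of the control wells in both duplicate plates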;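 also: TRPC4 counter screen for TRPC6 hits run under conditions tuned for TRPC6 not TRPC4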
TRPC6 inh conf = confirmation of mouse TRPC6 inhibitors. HEK293-TRPC6, membrane potential dye, ACh-evoked depolarization. 43% of 3,300 active. shares compounds with TRPC6 inhibitor. inhibition, % at 10 µM;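 active = fluorescence ratio falls more than 5 SD below the full-stimulation control mean, in both duplicate runs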;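 also: integrated fluorescence ratio of peak minus minimum over baseline after agonist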
TRPC6 act confirm = confirmation of mouse TRPC6 activators | shares compounds with TRPC6 inhibitor | HEK293-TRPC6 membrane potential dye fluorescence, FDSS | activation, % at 10 µM | 11% of 2,800 active | AID 488961;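 active = ratio signal rise beyond 5 SD above unstimulated control wells' mean, seen in both duplicate runs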;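 also: plate controls were buffer EC0 wells for no effect and acetylcholine ECmax response for full effect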
* hit, by the source's call; i = inactive; nt = no result shown.

SMILES	TRPC4 potent	TRPC6 activator	TRPC4 inh	TRPC4 act	TRPC6 inhibitor	HEK293 MPD ctr-2	HEK293 MPD ctr 2-2	TRPC4/MOR mod	TRPC4 ctr inh 2	TRPC6 inh conf	TRPC6 act confirm	others
COC(=O)C1Cc2c([nH]c3ccccc23)C2(CCN(Cc3ccccc3)CC2)N1 (centres undefined)	i	i	i	i	-7.5*	nt	nt	nt	nt	i	i	TRPC4 spec 2=47%*;TRPC4 spec=5.6%*;HEK293 MPD ctr 2-1=248%*;HEK293 MPD ctr-1=i
COc1ccc(CCNC(C)=O)cc1	i	i	i	i	i	nt	nt	nt	nt	nt	nt
COc1ccccc1-c1c(C)oc2c(CN3CCCC(C)C3)c(O)ccc2c1=O (centres undefined)	i	i	i	i	i	nt	nt	nt	nt	nt	nt
Cc1nc2c(C(=O)N3CCCCC3)cnn2c(C)c1Cc1ccccc1F	i	22*	i	i	-11*	147%*	i	28%*	30%*	114%*	178%*
CN(C)c1ccc(S(=O)(=O)N2CCCCC2)cc1NC(=O)C1=NN(c2ccccc2)C(=O)CC1	i	i	i	i	i	nt	nt	nt	nt	nt	nt
Cc1nn(C)c(C(=O)N2CCOCC2)c1Cl	i	i	i	i	i	nt	nt	nt	nt	nt	nt
COc1ccc(-c2nc(CS(=O)CC(=O)NC3CCC(C)CC3)c(C)o2)cc1OC (centres undefined)	i	i	i	i	-6.2*	i	i	13%*	29%*	71%*	nt
CCCCOc1ccc(C2=CSC3=NCCN23)cc1[N+](=O)[O-]	i	i	i	i	-5.1*	-75%*	i	-20%*	44%*	44%*	i
Cc1cccc(C)c1NC(=O)CNC(=O)c1ccc2nc[nH]c2c1	i	i	i	i	i	nt	nt	nt	nt	nt	nt
CSc1ccc(N=Nc2c(C)[nH]n(C)c2=O)cc1	i	i	i	i	i	nt	nt	nt	nt	nt	nt
COc1ccccc1CNc1ncc(-c2ccc(F)cc2)n1C	i	i	i	i	i	nt	nt	nt	nt	nt	nt
Cc1cc(Cl)ccc1C(=O)C1CCCN(C(=O)c2cc(C(C)C)no2)C1 (centres undefined)	i	i	i	i	-6.2*	98%*	i	20%*	i	48%*	nt
O=[N+]([O-])c1ccc(S(=O)(=O)Nc2nc3ccccc3nc2Nc2ccccc2)cc1	i	i	i	i	i	nt	nt	nt	nt	nt	nt
COC(=O)C1CN(C(=O)COc2ccc(Cl)cc2Cl)c2ccccc2O1 (centres undefined)	i	i	i	i	i	nt	nt	nt	nt	nt	nt
Cc1cc(N2CCOCC2)nc2ccccc12	i	i	i	i	i	nt	nt	nt	nt	nt	nt
O=C(COc1cccc2cccnc12)N1CCc2ccccc2C1	i	i	i	i	-6.2*	-126%*	i	-22%*	i	i	i
CCCn1ncc2c(Nc3ccc(C)c(C)c3)ncnc21	i	i	i	i	i	nt	nt	nt	nt	nt	nt
COc1ccccc1Nc1nc(N)nc(CSC(=S)N2CCCCC2)n1	i	11*	i	i	-9.5*	i	i	i	i	i	i
CCN(CC)CCCCN1c2ccccc2Sc2ccccc21	i	i	i	i	-6.5*	i	i	i	69%*	48%*	i
Cc1ccc(-n2nnnc2CSc2nnc(-c3ccc(O)cc3)o2)cc1	i	i	i	i	i	nt	nt	nt	nt	nt	nt
CCOc1ccc(C(=O)COC(=O)c2cccc(-n3cnnn3)c2)cc1	i	i	i	i	i	nt	nt	nt	nt	nt	nt
Cc1ccc(C)n1-c1ccc(C(=O)NC2CCN(Cc3ccccc3)CC2)cc1	i	i	i	i	-5.1*	i	i	i	36%*	i	i
COC(=O)c1c(C)oc(C)c1S(=O)(=O)N1CCOCC1	i	i	i	i	i	nt	nt	nt	nt	nt	nt
Cc1ccc(O)c(CNCCNCc2cc(C)ccc2O)c1	i	i	i	i	-6.4*	161%*	i	16%*	82%*	44%*	nt
CCC(=O)N1CCN(c2ccc(NC(=O)COc3ccccc3Cl)cc2)CC1	i	i	i	i	i	nt	nt	nt	nt	nt	nt
SMILES	TRPC4 potent	TRPC6 activator	TRPC4 inh	TRPC4 act	TRPC6 inhibitor	HEK293 MPD ctr-2	HEK293 MPD ctr 2-2	TRPC4/MOR mod	TRPC4 ctr inh 2	TRPC6 inh conf	TRPC6 act confirm	others
O=C(NC1CCN(Cc2ccccc2)CC1)c1cn(-c2ccccc2)nc1-c1cccnc1	i	i	i	i	-5.6*	91%*	i	i	52%*	41%*	i
CN(C(=O)COC(=O)C1CCN(S(=O)(=O)c2c(Cl)cccc2Cl)CC1)C1CCCCC1	i	i	i	i	i	nt	nt	nt	nt	nt	nt
C=CCn1c(=N)c(C(=O)NCCCOC)cc2c(=O)n3cc(C)ccc3nc21	i	i	i	i	-7.5*	nt	nt	nt	nt	i	i	TRPC4 spec 2=i;TRPC4 spec=2.7%*;HEK293 MPD ctr 2-1=-54%*;HEK293 MPD ctr-1=4.9%*
O=C(NC1CCCc2ccccc21)c1c(F)cccc1Cl (centres undefined)	i	i	i	i	i	nt	nt	nt	nt	nt	nt
OC(C#CCN1CCCC1)(c1ccccc1)c1cccnc1 (centres undefined)	i	i	i	i	-6.1*	i	69%*	i	i	82%*	i
CCCc1c(C(=O)N/N=C(/C)c2ccncc2)nnn1-c1nonc1N	i	i	i	i	i	nt	nt	nt	nt	nt	nt
